# Measurements as given in ChEMBL document CHEMBL4689842, “EUbOPEN Chemogenomics Library wave 1” (2021).
# What was measured:
# Assay type in all cases: toxicity, cell-based
# HEK-293T [1] = assay: Incucyte cell viability with HEK293T; details: human, 10 µM, compound concentration 10 uM; further: filed as whole numbers so only -1 and 0 and 1 occur
# Fibroblast = assay: Incucyte cell viability with human fibroblast; details: 10 µM, compound concentration 10 uM; further: filed as whole numbers so only -1 and 0 and 1 occur
# HEK-293T [2] = assay: Multiplex assay against HEK293T; details: human;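 on Population Tubulin-Different-Phenotype (%): share of the cells with healthy nuclei that show this phenotype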
# Method in brief: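 At seeding, live cells were stained with Hoechst33342, BioTracker Green Microtubule Cytoskeleton Dye, MitoTracker Red and Annexin V Alexa Fluor 680. After compound addition they were imaged on a CQ1 microscope at 37°C and 5% CO2, and CellPathfinder machine-learning gating sorted them into Hoechst high-intensity objects or normal cells, with normal cells further split into healthy, pyknosed or fragmented nuclei and pyknosed cells into mitotic or apoptotic. Tubulin, mitochondrial-mass and membrane-permeability phenotypes are given as per cents of cells with healthy nuclei.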
# [3] = 0 h, replicate number 1, timepoint 0 hours
# [4] = 12 h, replicate number 2, timepoint 12 hours
# [5] = 18 h, replicate number 1, timepoint 18 hours
# [6] = 18 h, replicate number 2, timepoint 18 hours
# [7] = 24 h, replicate number 1, timepoint 24 hours
# [8] = 24 h, replicate number 2, timepoint 24 hours
# [9] = 12 h, 1 µM, compound concentration 1 uM, replicate 1
# [10] = 12 h, 1 µM, compound concentration 1 uM, replicate 2
# [11] = 12 h, 10 µM, compound concentration 10 uM, replicate 1
# [12] = 12 h, 10 µM, compound concentration 10 uM, replicate 2
# [13] = 24 h, 1 µM, compound concentration 1 uM, replicate 1
# [14] = 24 h, 1 µM, compound concentration 1 uM, replicate 2
compound,measurement,setting,value
CC(/C=C1\SC(=S)N(CCCC(=O)Nc2ccc(C(=O)O)c(O)c2)C1=O)=C\c1ccccc1,Growth Rate,HEK-293T [1]; [3],0
same,Growth Rate,"HEK-293T [1]; 6 h, replicate number 1, timepoint 6 hours",1
same,Growth Rate,"HEK-293T [1]; 12 h, replicate number 1, timepoint 12 hours",0
same,Growth Rate,HEK-293T [1]; [4],1
same,Growth Rate,HEK-293T [1]; [5],0
same,Growth Rate,HEK-293T [1]; [6],1
same,Growth Rate,HEK-293T [1]; [7],0
same,Growth Rate,HEK-293T [1]; [8],1
same,Growth Rate,Fibroblast; [3],0
same,Growth Rate,"Fibroblast; 6 h, replicate number 2, timepoint 6 hours",0
same,Growth Rate,Fibroblast; [4],0
same,Growth Rate,Fibroblast; [5],1
same,Growth Rate,Fibroblast; [6],0
same,Growth Rate,Fibroblast; [7],1
same,Growth Rate,Fibroblast; [8],0
same,Population Apoptotic (%),HEK-293T [2]; [9],38%
same,Population Fragmented Nuclei (%),HEK-293T [2]; [9],11%
same,Population Healthy Nuclei (%),HEK-293T [2]; [9],34%
same,Population Hoechst High Intensity Objects (%),HEK-293T [2]; [9],9%
same,Population Membrane Permeable-Phenotype (%),HEK-293T [2]; [9],3%
same,Population Mitochondria Different-Phenotype (%),HEK-293T [2]; [9],68%
same,Population Mitotic Cells (%),HEK-293T [2]; [9],61%
same,Population Normal (%),HEK-293T [2]; [9],90%
same,Population Pyknosed Nuclei (%),HEK-293T [2]; [9],53%
same,Population Tubulin-Different-Phenotype (%),HEK-293T [2]; [9],34%
same,Total Cell Count,HEK-293T [2]; [9],251
same,Population Apoptotic (%),HEK-293T [2]; [10],5%
same,Population Fragmented Nuclei (%),HEK-293T [2]; [10],2%
same,Population Healthy Nuclei (%),HEK-293T [2]; [10],44%
same,Population Hoechst High Intensity Objects (%),HEK-293T [2]; [10],2%
same,Population Membrane Permeable-Phenotype (%),HEK-293T [2]; [10],9%
same,Population Mitochondria Different-Phenotype (%),HEK-293T [2]; [10],20%
same,Population Mitotic Cells (%),HEK-293T [2]; [10],94%
same,Population Normal (%),HEK-293T [2]; [10],97%
same,Population Pyknosed Nuclei (%),HEK-293T [2]; [10],52%
same,Population Tubulin-Different-Phenotype (%),HEK-293T [2]; [10],21%
same,Total Cell Count,HEK-293T [2]; [10],242
same,Population Apoptotic (%),HEK-293T [2]; [11],40%
same,Population Fragmented Nuclei (%),HEK-293T [2]; [11],10%
same,Population Healthy Nuclei (%),HEK-293T [2]; [11],35%
same,Population Hoechst High Intensity Objects (%),HEK-293T [2]; [11],13%
same,Population Membrane Permeable-Phenotype (%),HEK-293T [2]; [11],6%
same,Population Mitochondria Different-Phenotype (%),HEK-293T [2]; [11],65%
same,Population Mitotic Cells (%),HEK-293T [2]; [11],59%
same,Population Normal (%),HEK-293T [2]; [11],86%
same,Population Pyknosed Nuclei (%),HEK-293T [2]; [11],54%
same,Population Tubulin-Different-Phenotype (%),HEK-293T [2]; [11],34%
same,Total Cell Count,HEK-293T [2]; [11],255
same,Population Apoptotic (%),HEK-293T [2]; [12],8%
same,Population Fragmented Nuclei (%),HEK-293T [2]; [12],5%
same,Population Healthy Nuclei (%),HEK-293T [2]; [12],50%
same,Population Hoechst High Intensity Objects (%),HEK-293T [2]; [12],1%
same,Population Membrane Permeable-Phenotype (%),HEK-293T [2]; [12],5%
same,Population Mitochondria Different-Phenotype (%),HEK-293T [2]; [12],5%
same,Population Mitotic Cells (%),HEK-293T [2]; [12],91%
same,Population Normal (%),HEK-293T [2]; [12],98%
same,Population Pyknosed Nuclei (%),HEK-293T [2]; [12],43%
same,Population Tubulin-Different-Phenotype (%),HEK-293T [2]; [12],8%
same,Total Cell Count,HEK-293T [2]; [12],269
same,Population Apoptotic (%),HEK-293T [2]; [13],41%
same,Population Fragmented Nuclei (%),HEK-293T [2]; [13],13%
same,Population Healthy Nuclei (%),HEK-293T [2]; [13],41%
same,Population Hoechst High Intensity Objects (%),HEK-293T [2]; [13],13%
same,Population Membrane Permeable-Phenotype (%),HEK-293T [2]; [13],1%
same,Population Mitochondria Different-Phenotype (%),HEK-293T [2]; [13],53%
same,Population Mitotic Cells (%),HEK-293T [2]; [13],58%
same,Population Normal (%),HEK-293T [2]; [13],86%
same,Population Pyknosed Nuclei (%),HEK-293T [2]; [13],45%
same,Population Tubulin-Different-Phenotype (%),HEK-293T [2]; [13],26%
same,Total Cell Count,HEK-293T [2]; [13],263
same,Population Apoptotic (%),HEK-293T [2]; [14],16%
same,Population Fragmented Nuclei (%),HEK-293T [2]; [14],5%
same,Population Healthy Nuclei (%),HEK-293T [2]; [14],62%
